The values that follow come from PMC8416298 (European Journal of Medicinal Chemistry, 2021).

For orientation: EC50 means the midpoint of the concentration-response curve.

One data set concerns SARS-CoV-2/NL/2020. As to the kind of experiment: Plaque reduction assay. In kind it is cell-based. The note with it: for dose-dependent inhibitory activity: any of the tested SARS-CoV-2 strains, up to 50 μM. In general terms: Plaques are areas of infected cells; plaque reduction assays count them against a control.
For the next data set, the system named is MRC-5 cells. As to the kind of experiment: MTT cell viability assay in MRC-5 cells. The note with it: in words. In kind it is cell-based, human. Summed up: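 Human fibroblast MRC-5 cells exposed to test compound for 72 h; viability read by MTT (3-(4,5-dimethylthiazol-2-yl)-2,5-diphenyl tetrazolium bromide) assay. CC50 taken as the compound concentration that inhibits cell viability by 50%.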
Background: Formazan colour is commonly taken as a measure of viable cells.

The subject of a further data set is HCoV-229E. As to the kind of experiment: microbe, parasite or virus in culture. In kind it is cell-based. To be noted: Human coronavirus 229E, MRC5, read-out: EC50 (CI).
Data set [1] concerns SARS-CoV-2. To be noted: 4-day cytopathic effect protection assay, Vero E6 cells; cited from earlier work. A general note: Damage to the host cells serves as the signal in cytopathic effect assays.
In data set [2] the test system is SARS-CoV-2. The note with it: virus yield reduction assay, 48 h, infected Vero E6 cells; cited from earlier work.
A further data set deals with CCoV. The note with it: dog, po, 1 mg/kg; cited from earlier work.
The subject of data set [3] is human prostaglandin E synthase type 2 (PGES-2). The note with it: cited from earlier work.

Structures are written as SMILES. Like-named read-outs stand apart in the source and are kept apart here.

`COc1ccc2c(c1)c(CC(=O)NCCCCC(=O)N[C@H](C(=O)N1C[C@H](O)C[C@H]1C(=O)N[C@@H](C)c1ccc(-c3scnc3C)cc1)C(C)(C)C)c(C)n2C(=O)c1ccc(Cl)cc1` [Compound 2, (2S,4R)-1-((S)-2-(5-(2-(1-(4-chlorobenzoyl)-5-methoxy-2-methyl-1H-indol-3-yl)acetamido)pentanamido)-3,3-dimethylbutanoyl)-4-hydroxy-N-((S)-1-(4-(4-methylthiazol-5-yl)phenyl)ethyl)pyrrolidine-2-carboxamide]: the dose-dependent inhibitory activity result in the data set with SARS-CoV-2/NL/2020 is reported as “did not show dose-dependent inhibitory activity”.
With `COc1ccc2c(c1)c(CC(=O)NCCCCCCC(=O)N[C@H](C(=O)N1C[C@H](O)C[C@H]1C(=O)N[C@@H](C)c1ccc(-c3scnc3C)cc1)C(C)(C)C)c(C)n2C(=O)c1ccc(Cl)cc1` [Compound 3, (2S,4R)-1-((S)-2-(7-(2-(1-(4-chlorobenzoyl)-5-methoxy-2-methyl-1H-indol-3-yl)acetamido)heptanamido)-3,3-dimethylbutanoyl)-4-hydroxy-N-((S)-1-(4-(4-methylthiazol-5-yl)phenyl)ethyl)pyrrolidine-2-carboxamide], in the data set with MRC-5 cells, the cytotoxicity result was “did not show significant cytotoxicity”.
Consider `COc1ccc2c(c1)c(CC(=O)NCCOCCOCC(=O)N[C@H](C(=O)N1C[C@H](O)C[C@H]1C(=O)N[C@@H](C)c1ccc(-c3scnc3C)cc1)C(C)(C)C)c(C)n2C(=O)c1ccc(Cl)cc1` [Compound 4, (2S,4R)-1-((S)-2-(tert-butyl)-14-(1-(4-chlorobenzoyl)-5-methoxy-2-methyl-1H-indol-3-yl)-4,13-dioxo-6,9-dioxa-3,12-diazatetradecanoyl)-4-hydroxy-N-((S)-1-(4-(4-methylthiazol-5-yl)phenyl)ethyl)pyrrolidine-2-carboxamide], for which the dose-dependent inhibitory activity entry in the data set on SARS-CoV-2/NL/2020 is “did not show dose-dependent inhibitory activity”. The “activity in PRA” value with SARS-CoV-2/NL/2020 (in words) is “not active”.
Turning to `COc1ccc2c(c1)c(CC(=O)NCCN1CCN(C(=O)CCC(=O)N[C@H](C(=O)N3C[C@H](O)C[C@H]3C(=O)N[C@@H](C)c3ccc(-c4scnc4C)cc3)C(C)(C)C)CC1)c(C)n2C(=O)c1ccc(Cl)cc1` [Compound 5, (2S,4R)-1-((S)-2-(4-(4-(2-(2-(1-(4-chlorobenzoyl)-5-methoxy-2-methyl-1H-indol-3-yl)acetamido)ethyl)piperazin-1-yl)-4-oxobutanamido)-3,3-dimethylbutanoyl)-4-hydroxy-N-((S)-1-(4-(4-methylthiazol-5-yl)phenyl)ethyl)pyrrolidine-2-carboxamide], in the data set on HCoV-229E, the 50% effective concentration (EC50) was 3.4 µM. Besides, the cytotoxicity result with MRC-5 cells is “did not show significant cytotoxicity”.
Consider `COc1ccc2c(c1)c(CC(=O)O)c(C)n2C(=O)c1ccc(Cl)cc1` [INM, Indomethacin], for which the figures for the EC50 in the data set on SARS-CoV-2 [1] and in the data set on SARS-CoV-2 [2] were > 400 µM and 100 µM, respectively. In the data set on CCoV, the “in vivo antiviral efficacy” value is “in vivo antiviral efficacy”. In data set [3], the PGES-2 inhibition result is given as “low nanomolar range”.
